Data taken from ChEMBL document CHEMBL1158546, “Discovery of novel and potent leukotriene B4 receptor antagonists. Part 1” (J Med Chem, 2010).
Values after ≈ are worked out from the molar mass of the structure shown. Active and inactive are the calls of the source. No cut-off for these calls is given here.

How the values were obtained:
[1] = target: T1, Leukotriene B4 receptor 1 (Homo sapiens, UniProt Q15722); test: Antagonist activity at BLT1 receptor expressed in human HL60 cells assessed as inhibition of LTB4-stimulated calcium flux after 30 mins; assay type: functional, cell-based, HL-60; settings: read-out: IC50
T1 sequence (Q15722 whole entry): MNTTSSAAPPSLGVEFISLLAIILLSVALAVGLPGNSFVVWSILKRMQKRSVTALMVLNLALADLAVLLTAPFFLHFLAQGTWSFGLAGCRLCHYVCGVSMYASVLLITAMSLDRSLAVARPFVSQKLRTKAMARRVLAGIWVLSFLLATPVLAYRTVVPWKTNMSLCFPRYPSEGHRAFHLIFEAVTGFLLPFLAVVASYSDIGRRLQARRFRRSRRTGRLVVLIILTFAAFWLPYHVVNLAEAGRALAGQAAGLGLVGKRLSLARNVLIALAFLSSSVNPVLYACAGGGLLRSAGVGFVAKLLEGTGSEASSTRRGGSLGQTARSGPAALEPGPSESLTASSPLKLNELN
Outline: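 HL-60 cells grown in RPMI-1640 with 20% FBS were plated at 2.0 × 10^5 cells/ml with 1 μM retinoic acid. They were dye-loaded in HBSS/20 mM HEPES/5 mM probenecid (0.05% BSA in the replacement buffer) for 1 h at 37 C. Compound (5 × 10^-11 to 3 × 10^-6 M final) was added for 30 min at room temperature, then 0.5 μM LTB4. Fluorescence was read every 1.5 s for 100 s and peak increase scored as % inhibition versus DMSO control.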

Neutrophil = test: Inhibition of LTB4-stimulated human neutrophils migration after 30 mins by using CyQuant GR fluorescent dye; assay type: functional, cell-based; settings: Homo sapiens, Neutrophil, 0.5 h; read-out: IC50
Outline: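 Human blood neutrophils (95-97% pure, isolated over Lympholyte-poly) at 5 × 10^6 cells/mL were preincubated with compound (3 × 10^-12 to 1 × 10^-6 M final) for 30 min at 37 C. Migration toward 100 ng/mL LTB4 across a polycarbonate membrane ran 90 min at 37 C. Migrated cells were lysed with CyQuant GR and read at 480/520 nm. IC50 was taken from a sigmoidal fit of % inhibition.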

Cytochrome P450 2C19 = Cytochrome P450 2C19 (Homo sapiens, UniProt P33261); test: Inhibition of CYP2C19 fluorescence method; assay type: ADME
Cytochrome P450 2C19, sequence (P33261 whole entry): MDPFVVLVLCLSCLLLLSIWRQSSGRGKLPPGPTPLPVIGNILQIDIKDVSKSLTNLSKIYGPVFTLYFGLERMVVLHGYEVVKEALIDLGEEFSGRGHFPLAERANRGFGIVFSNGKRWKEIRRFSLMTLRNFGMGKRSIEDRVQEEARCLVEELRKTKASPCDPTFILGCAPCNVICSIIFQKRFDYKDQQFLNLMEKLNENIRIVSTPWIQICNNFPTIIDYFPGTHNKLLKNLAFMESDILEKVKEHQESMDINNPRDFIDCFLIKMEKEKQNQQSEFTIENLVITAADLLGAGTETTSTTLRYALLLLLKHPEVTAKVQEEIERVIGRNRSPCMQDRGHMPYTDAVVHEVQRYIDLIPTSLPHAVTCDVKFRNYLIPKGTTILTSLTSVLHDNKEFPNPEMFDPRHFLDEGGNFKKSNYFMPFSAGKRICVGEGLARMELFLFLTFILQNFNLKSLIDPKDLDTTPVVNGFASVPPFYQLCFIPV
Outline: (§1)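 Cytochrome P450 high-throughput panel (1A2, 2D6, 2C9, 2C19, 3A4) using fluorogenic substrates; IC50 reported.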

Cytochrome P450 1A2 = target: T2, Cytochrome P450 1A2 (Homo sapiens, UniProt P05177); test: Inhibition of CYP1A2 by fluorescence method; assay type: ADME; outline: as §1
T2 sequence (P05177 whole entry): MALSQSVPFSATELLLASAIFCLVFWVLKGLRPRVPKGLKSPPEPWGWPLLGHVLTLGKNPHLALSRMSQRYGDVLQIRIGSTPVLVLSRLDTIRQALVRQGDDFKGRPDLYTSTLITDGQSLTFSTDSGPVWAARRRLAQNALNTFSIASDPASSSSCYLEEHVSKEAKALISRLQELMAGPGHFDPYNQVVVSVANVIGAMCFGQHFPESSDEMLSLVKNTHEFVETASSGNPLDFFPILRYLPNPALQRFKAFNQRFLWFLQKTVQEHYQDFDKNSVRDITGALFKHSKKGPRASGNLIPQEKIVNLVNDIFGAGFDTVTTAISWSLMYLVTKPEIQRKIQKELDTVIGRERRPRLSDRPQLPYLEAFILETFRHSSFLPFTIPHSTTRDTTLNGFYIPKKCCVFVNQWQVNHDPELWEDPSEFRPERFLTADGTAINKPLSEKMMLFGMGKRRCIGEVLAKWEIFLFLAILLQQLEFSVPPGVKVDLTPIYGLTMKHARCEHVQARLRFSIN

Cytochrome P450 2D6 = Cytochrome P450 2D6 (Homo sapiens, UniProt P10635); test: Inhibition of CYP2D6 fluorescence method; assay type: ADME
Cytochrome P450 2D6, sequence (P10635 whole entry): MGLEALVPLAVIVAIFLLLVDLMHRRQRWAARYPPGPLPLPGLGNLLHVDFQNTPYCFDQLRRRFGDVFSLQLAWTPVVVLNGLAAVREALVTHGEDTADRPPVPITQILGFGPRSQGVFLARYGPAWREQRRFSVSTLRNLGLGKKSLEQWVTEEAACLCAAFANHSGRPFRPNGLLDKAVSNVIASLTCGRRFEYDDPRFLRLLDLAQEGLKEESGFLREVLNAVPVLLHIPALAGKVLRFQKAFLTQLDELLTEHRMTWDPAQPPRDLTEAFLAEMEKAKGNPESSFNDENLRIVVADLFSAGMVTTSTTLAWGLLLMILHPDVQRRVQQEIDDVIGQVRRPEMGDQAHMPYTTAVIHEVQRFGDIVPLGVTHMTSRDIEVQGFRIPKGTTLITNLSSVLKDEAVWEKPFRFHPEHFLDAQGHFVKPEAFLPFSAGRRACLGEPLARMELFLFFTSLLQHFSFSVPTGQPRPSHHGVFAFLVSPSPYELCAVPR
Outline: (§2)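 High-throughput CYP panel covering 1A2, 2D6, 2C9, 2C19 and 3A4, using fluorogenic substrates. IC50 was determined in μM.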

Cytochrome P450 3A4 = Cytochrome P450 3A4 (Homo sapiens, UniProt P08684); test: Inhibition of CYP3A4 fluorescence method; assay type: ADME; outline: as §2
Cytochrome P450 3A4, sequence (P08684 whole entry): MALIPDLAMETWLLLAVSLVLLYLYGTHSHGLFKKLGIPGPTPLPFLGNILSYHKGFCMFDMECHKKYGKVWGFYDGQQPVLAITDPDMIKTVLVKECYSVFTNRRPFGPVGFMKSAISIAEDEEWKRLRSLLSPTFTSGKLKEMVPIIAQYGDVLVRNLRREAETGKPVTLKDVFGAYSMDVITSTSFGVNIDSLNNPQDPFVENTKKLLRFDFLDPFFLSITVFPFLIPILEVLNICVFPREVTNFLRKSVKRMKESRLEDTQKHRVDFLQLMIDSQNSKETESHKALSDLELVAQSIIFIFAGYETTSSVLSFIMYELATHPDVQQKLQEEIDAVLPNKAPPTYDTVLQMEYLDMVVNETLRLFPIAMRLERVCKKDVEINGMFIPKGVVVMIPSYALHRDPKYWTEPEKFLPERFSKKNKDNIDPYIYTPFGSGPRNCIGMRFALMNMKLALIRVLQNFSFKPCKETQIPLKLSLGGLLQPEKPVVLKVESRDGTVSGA

Cytochrome P450 2C9 = Cytochrome P450 2C9 (Homo sapiens, UniProt P11712); test: Inhibition of CYP2C9 fluorescence method; assay type: ADME
Cytochrome P450 2C9, sequence (P11712 whole entry): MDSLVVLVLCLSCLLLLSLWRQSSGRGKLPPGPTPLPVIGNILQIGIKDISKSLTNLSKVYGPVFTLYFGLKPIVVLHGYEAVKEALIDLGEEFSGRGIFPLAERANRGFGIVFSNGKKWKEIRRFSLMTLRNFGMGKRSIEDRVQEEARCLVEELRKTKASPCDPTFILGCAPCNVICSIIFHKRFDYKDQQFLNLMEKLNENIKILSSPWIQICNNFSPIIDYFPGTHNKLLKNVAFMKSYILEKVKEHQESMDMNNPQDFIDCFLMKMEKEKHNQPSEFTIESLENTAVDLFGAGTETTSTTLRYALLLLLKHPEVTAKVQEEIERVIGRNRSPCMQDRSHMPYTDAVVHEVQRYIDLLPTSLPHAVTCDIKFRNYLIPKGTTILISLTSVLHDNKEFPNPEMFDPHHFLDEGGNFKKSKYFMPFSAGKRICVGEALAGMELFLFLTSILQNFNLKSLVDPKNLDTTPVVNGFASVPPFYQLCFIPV

[2] = target: T3, Voltage-gated inwardly rectifying potassium channel KCNH2 (Homo sapiens, UniProt Q12809); test: Inhibition of human ERG expressed in CHO cells at 3 uM assessed as reduction of current amplitude
T3 sequence (Q12809 whole entry): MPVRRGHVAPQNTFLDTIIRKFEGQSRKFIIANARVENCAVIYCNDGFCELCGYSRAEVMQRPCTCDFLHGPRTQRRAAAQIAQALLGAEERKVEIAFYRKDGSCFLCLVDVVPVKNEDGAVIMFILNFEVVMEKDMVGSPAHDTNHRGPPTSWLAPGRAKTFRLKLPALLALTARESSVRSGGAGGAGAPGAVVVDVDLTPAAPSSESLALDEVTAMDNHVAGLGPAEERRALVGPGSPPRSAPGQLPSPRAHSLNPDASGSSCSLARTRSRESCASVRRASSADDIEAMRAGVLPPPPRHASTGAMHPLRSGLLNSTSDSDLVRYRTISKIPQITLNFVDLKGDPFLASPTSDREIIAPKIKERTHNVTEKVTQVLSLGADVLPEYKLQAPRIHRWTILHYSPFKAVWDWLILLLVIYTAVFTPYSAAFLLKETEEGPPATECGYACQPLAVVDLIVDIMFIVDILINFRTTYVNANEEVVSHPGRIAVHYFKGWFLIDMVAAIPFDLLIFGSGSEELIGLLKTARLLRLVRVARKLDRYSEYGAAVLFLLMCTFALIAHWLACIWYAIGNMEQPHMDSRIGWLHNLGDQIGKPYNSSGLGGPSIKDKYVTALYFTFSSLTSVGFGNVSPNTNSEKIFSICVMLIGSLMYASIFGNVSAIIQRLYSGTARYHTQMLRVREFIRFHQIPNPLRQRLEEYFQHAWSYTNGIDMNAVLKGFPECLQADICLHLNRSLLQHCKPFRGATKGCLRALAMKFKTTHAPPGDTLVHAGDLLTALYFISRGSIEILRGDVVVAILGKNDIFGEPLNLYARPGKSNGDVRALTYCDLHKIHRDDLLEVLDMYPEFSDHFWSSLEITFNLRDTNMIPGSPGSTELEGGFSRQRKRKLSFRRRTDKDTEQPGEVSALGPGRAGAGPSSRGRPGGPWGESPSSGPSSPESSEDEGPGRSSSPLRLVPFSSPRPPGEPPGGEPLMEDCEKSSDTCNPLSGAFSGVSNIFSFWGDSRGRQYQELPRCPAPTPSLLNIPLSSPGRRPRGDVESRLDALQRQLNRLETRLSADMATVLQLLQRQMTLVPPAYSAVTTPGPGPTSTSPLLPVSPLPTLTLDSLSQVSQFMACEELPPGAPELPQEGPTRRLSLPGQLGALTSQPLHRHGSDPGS

[3] = Solubility of compound in small intestinal contents in the fasted state at pH 6.5; assay type: ADME
Outline: (§3)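 Solubility measured in simulated intestinal fluid at pH 5.0 (fed) or pH 6.5 (fasted), reported in μg/mL.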

[4] = Lipophilicity, log D of compound at pH 7.4; settings: buffer
[5] = Solubility of compound in small intestinal contents in the fed state at pH 5; assay type: ADME; outline: as §3
[6] = Cmax in Sprague-Dawley rat at 10 mg/kg, po; assay type: ADME, organism-based; set-up: dose 10 mg/kg, route oral; settings: in vivo
Outline: (§4)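 Rat single-dose PK, n = 3, with oral dosing at 10 mg/kg and intravenous dosing at 2.5 or 5 mg/kg.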

[7] = Tmax in Sprague-Dawley rat at 10 mg/kg, po; assay type: ADME, organism-based; set-up: dose 10 mg/kg, route oral; settings: in vivo; outline: as §4
[8] = target: T1, Leukotriene B4 receptor 1; test: Antagonist activity at FLAG-tagged human BLT1 receptor expressed in HEK293 cells assessed as inhibition of LTB4-stimulated calcium mobilization preincubated for 10 mins before LTB4 challenge; assay type: functional, cell-based
[9] = Oral bioavailability in Sprague-Dawley rat at 10 mg/kg, po; assay type: ADME, organism-based; settings: in vivo; outline: as §4
[10] = Half life in Sprague-Dawley rat at 2.5 mg/kg, iv; assay type: ADME, organism-based; set-up: dose 2.5 mg/kg, route intravenous; settings: in vivo
[11] = Half life in Sprague-Dawley rat at 10 mg/kg, po; assay type: ADME, organism-based; set-up: dose 10 mg/kg, route oral; settings: in vivo; outline: as §4
Cavia porcellus = test: Antiinflammatory activity against LTB4-evoked eosinophilic pulmonary inflammation in Hartley guinea pig at 10 mg/kg, po after 1 hr treated before LTB4 challenge; assay type: functional, organism-based; set-up: dose 10 mg/kg
Outline: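 Male Hartley guinea pigs (250-350 g) were dosed orally with 10 mg/kg in 2% Klucel LF/0.1% Tween-80. One hour later they were exposed to 10 μg/mL LTB4 aerosol for 20 min. BAL (3 × 5 mL HBSS) was done 2 h after challenge under pentobarbital. Cells were counted, and differentials of at least 300 cells were taken on Wright-stained cytospins. Analysis by two-way ANOVA/Bonferroni; 4-20 animals per group.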

[12] = target: T4, Leukotriene B4 receptor 2 (Homo sapiens, UniProt Q9NPC1); test: Antagonist activity at FLAG-tagged human BLT2 receptor expressed in HEK293 cells assessed as inhibition of LTB4-stimulated calcium mobilization preincubated for 10 mins before LTB4 challenge; assay type: functional, cell-based
T4 sequence (Q9NPC1 whole entry): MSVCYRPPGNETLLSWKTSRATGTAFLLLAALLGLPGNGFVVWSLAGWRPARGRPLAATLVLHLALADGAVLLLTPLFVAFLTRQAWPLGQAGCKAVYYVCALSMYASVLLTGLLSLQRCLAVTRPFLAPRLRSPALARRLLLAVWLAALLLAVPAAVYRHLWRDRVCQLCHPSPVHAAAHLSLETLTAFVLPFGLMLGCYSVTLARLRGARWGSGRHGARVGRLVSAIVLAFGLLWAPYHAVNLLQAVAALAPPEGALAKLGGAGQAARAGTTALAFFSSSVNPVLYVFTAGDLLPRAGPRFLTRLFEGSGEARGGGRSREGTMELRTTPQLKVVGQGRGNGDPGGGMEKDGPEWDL

[13] = Clearance in Sprague-Dawley rat at 2.5 mg/kg, iv; assay type: ADME, organism-based; set-up: dose 2.5 mg/kg, route intravenous; settings: in vivo
[14] = target: T3, Voltage-gated inwardly rectifying potassium channel KCNH2; test: Inhibition of human ERG expressed in CHO cells assessed as reduction of current amplitude
[15] = Volume of distribution at steady state in Sprague-Dawley rat at 2.5 mg/kg, iv; assay type: ADME, organism-based; set-up: dose 2.5 mg/kg, route intravenous; settings: in vivo, read-out: Vdss
Cynomolgus monkey = test: Antiinflammatory activity against ascaris suum antigen-evoked increase in neutrophils at bronchoalveolar lavage in cynomolgus monkey at 10 mg/kg, po after 1 hr treated before LTB4 challenge; assay type: functional, organism-based; set-up: dose 10 mg/kg; settings: Macaca fascicularis, in the assay text read “before Ascaris suum antigen challenge” for “before LTB4 challenge”
Outline: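 Male cynomolgus monkeys (4-10 kg) naturally hypersensitive to Ascaris suum had baseline BAL 24 h before challenge. They were dosed orally with 10 mg/kg in 15% Labrasol in PEG. One hour later, under ketamine/xylazine, they received antigen aerosol for 90 s by endotracheal tube. BAL neutrophil percentage came from 300-cell LeukoStat differentials, with hemocytometer totals. Analysis by two-way ANOVA/Bonferroni; 3-21 animals per group.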

O=C(O)CCCOc1cccc(CCCCCCOc2cc(-c3ccsc3)cc(-c3ccsc3)c2)c1CCC(=O)O
IC50 [1]: 0.58 nM

O=C(O)CCCOc1cccc(CCCCCCOc2cc(-c3ccncc3)cc(-c3cccc(F)c3)c2)c1CCC(=O)O
IC50 [1]: 0.18 nM | IC50 (Neutrophil): 0.2 nM

O=C(O)CCCOc1cccc(CCCCCCOc2cc(-c3ccc4c(c3)OCO4)cc(-c3ccccc3F)c2)c1CCC(=O)O
IC50 (Cytochrome P450 2C19): > 7500 nM | IC50 (Cytochrome P450 1A2): > 7500 nM | IC50 (Cytochrome P450 2D6): > 7500 nM | IC50 (Cytochrome P450 3A4): > 7500 nM | IC50 [1]: 0.61 nM | IC50 (Cytochrome P450 2C9): 7600 nM | INH [2]: Not Active | IC50 (Neutrophil): 7.67 nM | solubility [3]: 27.1 µg/mL (≈ 42.2 µM) | logD [4]: 2.44 | solubility [5]: 38.1 µg/mL (≈ 59.3 µM)

O=C(O)CCCOc1cccc(CCCCCCOc2cc(-c3ccsc3)cc(-c3ccnc(Cl)c3)c2)c1CCC(=O)O
IC50 [1]: 0.57 nM

O=C(O)CCCOc1cccc(CCCCCCOc2cc(-c3ccc(F)cc3)cc(-c3ccc4c(c3)OCCO4)c2)c1CCC(=O)O
IC50 [1]: 60.2 nM

COc1ccc(-c2cc(OCCCCCCc3cccc(OCCCC(=O)O)c3CCC(=O)O)cc(-c3ccc4c(c3)OCO4)c2)cc1
IC50 [1]: 3.27 nM

O=C(O)CCCOc1cccc(CCCCCCOc2cc(-c3cncnc3)cc(-c3cncnc3)c2)c1CCC(=O)O
IC50 [1]: 5.35 nM

O=C(O)CCCOc1cccc(CCCCCCOc2cc(-c3ccccc3)cc(-c3ccc4c(c3)OCO4)c2)c1CCC(=O)O
IC50 [1]: 0.58 nM | IC50 (Neutrophil): 0.7 nM

O=C(O)CCCOc1cccc(CCCCCCOc2cc(-c3ccncc3)cc(-c3ccsc3)c2)c1CCC(=O)O
IC50 [1]: 0.2 nM

O=C(O)CCCOc1cccc(CCCCCCOc2cc(-c3ccccc3)cc(-c3ccccc3)n2)c1CCC(=O)O
Cmax [6]: 2110 nM | Tmax [7]: 2.3 h | IC50 (Cytochrome P450 2C19): > 7500 nM | IC50 (Cytochrome P450 1A2): > 7500 nM | IC50 [8]: 205 nM | bioavailability [9]: 28% | IC50 (Cytochrome P450 2D6): > 7500 nM | IC50 (Cytochrome P450 3A4): > 7500 nM | IC50 [1]: 0.48 nM | IC50 (Cytochrome P450 2C9): > 12500 nM | half-life [10]: 2.1 h | half-life [11]: 2.9 h | Activity (Cavia porcellus): Active | IC50 [12]: 3060 nM | INH [2]: Not Active | IC50 (Neutrophil): 1.8 nM | solubility [3]: 16.5 µg/mL (≈ 28.4 µM) | clearance [13]: 7.53 mL/min/kg | IC50 [14]: > 3000 nM | Vd [15]: 0.3 L/kg | Activity (Cynomolgus monkey): Active | solubility [5]: 27.7 µg/mL (≈ 47.6 µM)

O=C(O)CCCOc1cccc(CCCCCCOc2cc(-c3ccccc3)cc(-c3ccsc3)c2)c1CCC(=O)O
IC50 [1]: 0.36 nM | IC50 (Neutrophil): 0.2 nM
